The source of these data is ChEMBL document CHEMBL3351966, “Structural manipulation on the catecholic fragment of dopamine D(1) receptor agonist 1-phenyl-N-methyl-benzazepines” (Eur J Med Chem, 2014).

pKi: −log10 of the molar value.

Test [1] addresses 5-hydroxytryptamine receptor 2A (Homo sapiens, UniProt P28223). Nature of the test: Displacement of [3H]ketanserin from human 5HT2A receptor expressed in HEK293 cell membranes by liquid scintillation counting based competition binding assay. The essentials:
(§1)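 Competition binding on membranes from stably transfected cell lines ([…]), clones selected with G418. Buffer 50 mM Tris, 4 mM MgCl₂, pH 7.4 with 0.7 nM radioligand and increasing compound concentrations. Duplicate tubes incubated at 30 °C for 50 min, then rapid filtration through GF/B filters and cold-buffer wash. Compounds from 10^-1 M DMSO stock. Ki as mean of three to five experiments, racemates.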
On the technique in general: Displacement assays read how much labelled ligand stays bound in the presence of the test substance.

In test [2] the target is D(1A) dopamine receptor (Homo sapiens, UniProt P21728). The test can be described thus: Displacement of [3H]SCH23390 from human dopamine D1 receptor expressed in HEK293 cell membranes by liquid scintillation counting based competition binding assay. The essentials:
as §1

Test [3] addresses D(3) dopamine receptor (Homo sapiens, UniProt P35462). The test can be described thus: Displacement of [3H]spiperone from human dopamine D3 receptor expressed in HEK293 cell membranes by liquid scintillation counting based competition binding assay. Summed up:
as §1

The target of test [4] is D(2) dopamine receptor (Homo sapiens, UniProt P14416). The test can be described thus: Displacement of [3H]spiperone from human dopamine D2 receptor expressed in HEK293 cell membranes by liquid scintillation counting based competition binding assay. The essentials: as §1
Chain of D(2) dopamine receptor (P14416 whole entry): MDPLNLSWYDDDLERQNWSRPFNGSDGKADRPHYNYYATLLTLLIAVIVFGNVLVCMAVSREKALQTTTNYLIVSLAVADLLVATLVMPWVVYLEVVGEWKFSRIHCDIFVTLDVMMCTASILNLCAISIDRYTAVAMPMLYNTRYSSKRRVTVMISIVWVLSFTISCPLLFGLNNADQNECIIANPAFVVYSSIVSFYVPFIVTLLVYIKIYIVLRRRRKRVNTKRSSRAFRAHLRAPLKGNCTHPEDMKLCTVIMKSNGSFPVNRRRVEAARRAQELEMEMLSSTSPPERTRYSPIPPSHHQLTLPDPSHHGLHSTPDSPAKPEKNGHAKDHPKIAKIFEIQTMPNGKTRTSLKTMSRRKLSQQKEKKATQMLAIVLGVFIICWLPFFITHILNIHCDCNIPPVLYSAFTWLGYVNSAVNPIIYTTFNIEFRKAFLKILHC
The target in test [5] is T1, 5-hydroxytryptamine receptor 1A (Rattus norvegicus, UniProt P19327).
T1 sequence (P19327 whole entry): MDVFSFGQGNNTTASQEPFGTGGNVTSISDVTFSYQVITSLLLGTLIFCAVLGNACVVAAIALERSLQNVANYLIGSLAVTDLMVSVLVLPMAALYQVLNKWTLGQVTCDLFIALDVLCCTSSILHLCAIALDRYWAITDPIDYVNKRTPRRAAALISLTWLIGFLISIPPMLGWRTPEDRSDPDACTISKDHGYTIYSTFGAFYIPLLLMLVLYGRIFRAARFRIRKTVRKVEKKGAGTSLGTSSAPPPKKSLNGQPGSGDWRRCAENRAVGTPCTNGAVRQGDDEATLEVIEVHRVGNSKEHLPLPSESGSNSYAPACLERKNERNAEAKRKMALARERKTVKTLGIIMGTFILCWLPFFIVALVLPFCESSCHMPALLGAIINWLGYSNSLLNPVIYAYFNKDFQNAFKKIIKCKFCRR
Nature of the test: Displacement of [3H]8-OH-DPAT from rat 5HT1A receptor expressed in CHO cell membranes by liquid scintillation counting based competition binding assay. The essentials: as §1

Chain of D(1A) dopamine receptor (P21728 whole entry): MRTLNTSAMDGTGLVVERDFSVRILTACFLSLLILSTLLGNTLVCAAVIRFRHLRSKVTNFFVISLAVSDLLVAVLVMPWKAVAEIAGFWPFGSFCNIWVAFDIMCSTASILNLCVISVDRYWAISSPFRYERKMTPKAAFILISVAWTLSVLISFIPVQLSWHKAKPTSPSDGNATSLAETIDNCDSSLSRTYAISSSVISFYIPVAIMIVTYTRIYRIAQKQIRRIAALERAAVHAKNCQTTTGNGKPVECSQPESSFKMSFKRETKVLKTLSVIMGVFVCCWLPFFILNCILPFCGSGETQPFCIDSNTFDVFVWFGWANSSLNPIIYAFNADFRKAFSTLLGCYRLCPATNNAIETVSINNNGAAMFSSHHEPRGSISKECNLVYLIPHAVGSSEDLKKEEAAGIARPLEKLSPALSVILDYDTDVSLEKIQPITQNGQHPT
Chain of 5-hydroxytryptamine receptor 2A (P28223 whole entry): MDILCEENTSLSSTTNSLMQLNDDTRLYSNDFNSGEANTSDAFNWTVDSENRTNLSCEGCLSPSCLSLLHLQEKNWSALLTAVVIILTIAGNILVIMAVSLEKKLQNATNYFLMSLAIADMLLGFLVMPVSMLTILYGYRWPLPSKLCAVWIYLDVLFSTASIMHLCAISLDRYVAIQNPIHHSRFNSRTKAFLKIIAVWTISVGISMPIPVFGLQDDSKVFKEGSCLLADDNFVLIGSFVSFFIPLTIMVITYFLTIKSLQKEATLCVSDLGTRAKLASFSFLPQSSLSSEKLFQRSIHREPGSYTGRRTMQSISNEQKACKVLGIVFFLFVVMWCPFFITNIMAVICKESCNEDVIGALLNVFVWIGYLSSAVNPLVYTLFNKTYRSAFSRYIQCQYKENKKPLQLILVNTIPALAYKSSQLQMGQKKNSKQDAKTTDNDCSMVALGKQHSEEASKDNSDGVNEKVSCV
Chain of D(3) dopamine receptor (P35462 whole entry): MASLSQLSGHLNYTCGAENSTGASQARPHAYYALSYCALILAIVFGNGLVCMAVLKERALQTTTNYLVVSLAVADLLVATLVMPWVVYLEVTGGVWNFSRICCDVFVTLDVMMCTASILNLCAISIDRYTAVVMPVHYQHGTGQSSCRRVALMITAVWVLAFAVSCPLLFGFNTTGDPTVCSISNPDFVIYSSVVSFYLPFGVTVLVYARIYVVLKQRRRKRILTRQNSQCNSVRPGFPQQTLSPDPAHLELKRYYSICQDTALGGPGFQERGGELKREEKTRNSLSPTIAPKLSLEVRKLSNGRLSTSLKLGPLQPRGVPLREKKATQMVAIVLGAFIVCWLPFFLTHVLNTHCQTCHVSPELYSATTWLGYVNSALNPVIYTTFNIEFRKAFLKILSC

What is called pKi is the Ki on a negative log10 scale, so that one unit is a factor of ten. A low value points to a high Ki. For `CN1CCc2ccc(O)cc2C(c2ccccc2)C1` (racemic), the pKi in test [1] is 6.88; in test [2], 6.68; in test [3], less than 6.00; in test [4], less than 6.00; in test [5] it was less than 6.00.
`CN1CCc2cc(N)c(O)cc2C(c2ccccc2)C1` (racemic): the pKi in test [1] is less than 6.00; in test [2], 6.48; in test [3], less than 6.00; in test [4], less than 6.00; in test [5] it was less than 6.00.
On to `CN1CCc2cc(O)ccc2C(c2ccccc2)C1` (racemic), for which the pKi in test [2], in test [3] and in test [4] was less than 6.00 in each case.
On to `CN1CCc2cc(O)c(N)cc2C(c2ccccc2)C1` (racemic), for which the pKi is less than 6.00 in test [1]; 6.45 in test [2]; less than 6.00 in test [3]; less than 6.00 in test [4]; less than 6.00 in test [5].
On to `CN1CCc2cc(NCc3ccccc3)c(O)cc2C(c2ccccc2)C1` (racemic), for which the negative logarithm of the Ki (pKi) in test [1] was 8.34; in test [2], 6.18; in test [3], less than 6.00; in test [4], less than 6.00; in test [5], less than 6.00.
Take `CN1CCc2cc(NCc3cccc(Cl)c3)c(O)cc2C(c2ccccc2)C1` (racemic): the negative-log Ki (pKi) in test [1] is 7.99; in test [2], 6.56; in test [4] it was less than 6.00; in test [5] it was 6.32.
For `Cc1cccc(CNc2cc3c(cc2O)C(c2ccccc2)CN(C)CC3)c1` (racemic), in that order: 8.00, 6.43, less than 6.00 and less than 6.00.
Regarding `Cc1ccccc1CNc1cc2c(cc1O)C(c1ccccc1)CN(C)CC2` (racemic), the pKi in test [1] is 6.72; in test [2] it was 6.53; in test [4] it was less than 6.00; in test [5], less than 6.00.
Regarding `Cc1ccc(CNc2cc3c(cc2O)C(c2ccccc2)CN(C)CC3)cc1` (racemic), the negative-log Ki (pKi) was 6.06 in test [1], 6.12 in test [2], less than 6.00 in test [4] and less than 6.00 in test [5].
Consider `CC(=O)Nc1cc2c(cc1O)C(c1ccccc1)CN(C)CC2` (racemic), for which the pKi in test [2] and in test [4] was less than 6.00 throughout.
Turning to `CN1CCc2cc(-n3cccc3)c(O)cc2C(c2ccccc2)C1` (racemic), the pKi in test [2] and in test [4] was less than 6.00 in each case.
As to `Cc1ccc(-c2cc3c(cc2O)C(c2ccccc2)CN(C)CC3)cc1` (racemic), the pKi in test [2], in test [3] and in test [4] was less than 6.00 each time.
Take `Cc1cccc(-c2cc3c(cc2O)C(c2ccccc2)CN(C)CC3)c1` (racemic): the pKi in test [1] was 6.79; in test [2] it was 6.67; in test [3], less than 6.00; in test [4] it was less than 6.00; in test [5], less than 6.00.
For `Cc1ccccc1-c1cc2c(cc1O)C(c1ccccc1)CN(C)CC2` (racemic), the negative-log Ki (pKi) in test [2] is 6.04; in test [4], less than 6.00.
For `CN1CCc2cc(-c3ccc4ccccc4c3)c(O)cc2C(c2ccccc2)C1` (racemic), in that order: less than 6.00 and less than 6.00.
On to `CN1CCc2cc(-c3ccc(O)cc3)c(O)cc2C(c2ccccc2)C1` (racemic), for which the pKi in test [1] was 6.08; in test [2], 6.46; in test [4], less than 6.00; in test [5], less than 6.00.
As to `CN1CCc2cc(O)c(CO)cc2C(c2ccccc2)C1` (racemic), the pKi in test [2], in test [3] and in test [4] was less than 6.00 in each case.
Regarding `CN1CCc2cc(O)c(CN)cc2C(c2ccccc2)C1` (racemic), the pKi in test [2], in test [3] and in test [4] was less than 6.00 throughout.
For `CN1CCc2cc(N)ccc2C(c2ccccc2)C1` (racemic), the pKi in test [2], in test [3] and in test [4] was less than 6.00 each time.
As for `CN1CCc2ccc(N)cc2C(c2ccccc2)C1` (racemic), the results for the pKi in test [2], in test [3] and in test [4] were 6.23, less than 6.00 and less than 6.00, respectively.
As to `CNc1ccc2c(c1)C(c1ccccc1)CN(C)CC2` (racemic), the pKi in test [2] and in test [4] was less than 6.00 throughout.
In the case of `CN1CCc2ccc(N(C)C)cc2C(c2ccccc2)C1` (racemic), the pKi in test [2] and in test [4] was less than 6.00 in each case.
`CN1CCc2cc3oc(=O)[nH]c3cc2C(c2ccccc2)C1` (racemic): the pKi in test [2] and in test [4] was less than 6.00 throughout.
With `CN1CCc2cc3c(cc2C(c2ccccc2)C1)NC(=O)CO3` (racemic), the pKi in test [2] and in test [4] was less than 6.00 in each case.
Turning to `CN1CCc2cc3ocnc3cc2C(c2ccccc2)C1` (racemic), the pKi in test [2] and in test [4] was less than 6.00 throughout.
Turning to `CN1CCN(c2nc3cc4c(cc3o2)CCN(C)CC4c2ccccc2)CC1` (racemic), the pKi in test [2] and in test [4] was less than 6.00 in each case.
For `CCN(CC)c1cc2c(cc1O)C(c1ccccc1)CN(C)CC2` (racemic), the pKi in test [2], in test [3] and in test [4] was less than 6.00 throughout.
